Reference: ChEMBL document CHEMBL1155758, “Heliotropium huascoense resin exudate: chemical constituents and defensive properties” (J Nat Prod, 2001)
The source made the active and inactive calls. No cut-off for these calls is given here.

Legend:
[1] = system: Spodoptera littoralis; test: Antifeedant activity against fifth instar Spodoptera littoralis L6 larvae assessed as food consumption at 20 ug/insect, po relative to control; assay type: functional
Method in brief: (§1)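 Larval consumption and biomass gain were expressed as % of control. Significance versus control was tested at p < 0.05 with LSD. A second ANCOVA was run on biomass gain with food consumption as covariate to detect postingestive effects.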

[2] = system: Leptinotarsa decemlineata; test: Antifeedant activity against Leptinotarsa decemlineata adults by choice test; assay type: functional, organism-based
Method in brief: (§2)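 Choice feeding bioassay using adult beetles, newly emerged fifth-instar larvae or apterous adult aphids. Percent feeding inhibition (FI) and percent settling inhibition (SI) were calculated as previously described. Compounds giving FR/SI > 50% were taken into a dose-response test, with EC50 (dose giving 50% feeding reduction) obtained by linear regression of %FR or %SI on log dose.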

[3] = system: Leptinotarsa decemlineata; test: Antifeedant activity against Leptinotarsa decemlineata adults at 50 ug/cm'2 by choice test; assay type: functional; method in brief: as §2
[4] = system: Spodoptera littoralis; test: Antifeedant activity against fifth instar Spodoptera littoralis L6 larvae; assay type: functional, organism-based; method in brief: as §2
[5] = system: Leptinotarsa decemlineata; test: Antifeedant activity against Leptinotarsa decemlineata adults by no-choice test; assay type: functional, organism-based
[6] = system: Leptinotarsa decemlineata; test: Antifeedant activity against Leptinotarsa decemlineata adults at 50 ug/cm'2 by no-choice test; assay type: functional
[7] = system: Spodoptera littoralis; test: Antifeedant activity against fifth instar Spodoptera littoralis L6 larvae at 50 ug/cm'2; assay type: functional; method in brief: as §2
[8] = system: Myzus persicae; test: Antifeedant activity against Myzus persicae apterous adults; assay type: functional, organism-based; method in brief: as §2
[9] = system: Leptinotarsa decemlineata; test: Insecticidal activity against Leptinotarsa decemlineata adults assessed as mortality at 10 ug/insect dosed in to hemolymph injection after 72 hrs; assay type: functional
Method in brief: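 Adult Colorado potato beetles, 20 per compound, each injected into the hemolymph with 10 µg of compound dissolved in DMSO. Mortality was scored for up to 3 days after injection. Percent mortality was analysed with contingency tables and corrected by Abbott's formula.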

[10] = system: Spodoptera littoralis; test: Antifeedant activity against fifth instar Spodoptera littoralis L6 larvae assessed as weight gain at 20 ug/insect, po relative to control; assay type: functional; method in brief: as §1
[11] = system: Aspergillus niger; test: Antifungal activity against Aspergillus niger assessed as inhibition of mycelial growth at 0.5 mg/mL; assay type: functional; conditions: read-out: GI
Method in brief: (§3)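 Single-dose test at 0.5 mg/mL against the plant pathogens; activity estimated as percent mycelial growth inhibition.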

[12] = system: Fusarium verticillioides; test: Antifungal activity against Fusarium moniliforme assessed as inhibition of mycelial growth at 0.5 mg/mL; assay type: functional; conditions: read-out: GI; method in brief: as §3
[13] = system: Spodoptera littoralis; test: Antifeedant activity against fifth instar Spodoptera littoralis L6 larvae at 100 ug/cm'2; assay type: functional; method in brief: as §2

SMILES	Activity [1] [%]	EC50 [2] [ug.cm'-2]	Activity [3] [%]	EC50 [4] [ug.cm'-2]	EC50 [5] [ug.cm'-2]	Activity [6] [%]	Activity [7] [%]	Activity [8]	Activity [9] [%]	Activity [10] [%]	inhibition of growth at 500 µg/mL [11] [%]	inhibition of growth at 500 µg/mL [12] [%]	Activity [13] [%]
COC(=O)c1ccc(OC)c(C[C@@H]2C(C)(C)C(=O)C=C[C@@]2(C)O)c1	75.9	50	55.4	17.4	24.19	81.82	71.8	inactive	0	66.1			
COc1ccc(C(=O)O)cc1C[C@@H]1C(C)(C)C(=O)C=C[C@@]1(C)O (relative stereo)	113.1	> 50	37	> 100	50	56.1	0	inactive	0	126.2			
C[C@@H]1CC[C@@H]2C(C)(C)C[C@]3(C)CC=C[C@]123 [SILPHINENE]		0.27			2.7				24				
COC(=O)c1ccc2c(c1)C[C@@]1(O2)[C@@H](C)CC[C@@H](O)C1(C)C [FILIFOLINOL]	120.2	> 50	16.82	> 100	> 50	42.4		inactive	20	120.9	36	61	34.6
